Reference: the array DNA melting data of Ke et al. (doi:10.1101/2024.01.08.574731)

Assays:
[1] = folding enthalpy; higher = less favourable; fluorescence melt of hairpins on a sequencing array, two-state fit; details: sodium 0.088 M
Method in brief: (§1)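 Cy3 fluorescence of library hairpins on a sequenced MiSeq flow cell, with annealed Cy3 and quencher oligos, was imaged in 50 mM Na-HEPES pH 8.0, 25 mM NaCl in 2.5 °C steps up to 60 °C. Signals were normalised to pre-quench Cy3 and to control variants. Melting temperature and folding enthalpy came from bootstrapped two-state fits, inverse-variance combined over four replicates. Fitted temperatures were raised by 9.35 °C to match UV melts.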

[2] = melting temperature; fluorescence melt of hairpins on a sequencing array, two-state fit, raised by 9.35 °C to match UV melts; details: sodium 0.088 M
Method in brief: as §1

| Sequence | folding enthalpy [1] [kcal/mol] | Tm [2] [°C] |
| --- | --- | --- |
| GATCCCTACTGGGATC ((((((....)))))) | -37.7 | 64.4 |
| GCGTGGGGACGC ((((....)))) | -21.1 | 52.6 |
| GATCGGCAGACCGATC ((((((....)))))) | -38 | 57.5 |
| GCGGATGGAAACGTCTGC ((.((.(....).)).)) | -28.1 | 44.3 |
| GATCTACTGATAGATC ((((((....)))))) | -28.8 | 39.3 |
| GAACGAGGAAACTCGTTC (((((((....))))))) | -41.2 | 63.8 |
| GATCGTGCACACGATC ((((((....)))))) | -41.3 | 64.7 |
| GCCTGGCGAAAGCAGGGC (((..((....))..))) | -26.7 | 65.6 |
| GGCGAGGGAAACCTCGTC (.(((((....))))).) | -36.4 | 60.8 |
| GATCTGTCGACAGATC ((((((....)))))) | -49.6 | 55.1 |
| GATATGCGAAAGCAAATC (((.(((....))).))) | -24.3 | 40.1 |
| GTTTAGGGAAACCTGAAC (((.(((....))).))) | -34.8 | 38.5 |
| GAACACGGAAACGCGTTC ((((.((....)).)))) | -35.8 | 48.1 |
| GCGAAGCGAAAGCTCCGC (((.(((....))).))) | -36.7 | 50.9 |
| GGATGACGAAAGTCTTCC (((.(((....))).))) | -42.5 | 52.9 |
| GGAATAGGAAACTATCCC ((.((((....)))).)) | -10.9 | 28 |
| GCTCTGCGAAAGCTGGGC ((.(.((....)).).)) | -21.4 | 54.3 |
| GATCTAACATTAGATC ((((((....)))))) | -22.6 | 39.6 |
| GTACCACGAAAGTGATAC (((.(((....))).))) | -24.3 | 43.7 |
| GATCCTGGCTAGGATC ((((((....)))))) | -38.3 | 57.5 |
| GCAAGCGAAAGCTCATGC ((((((....)))..))) | -12.5 | 35.2 |
| GATCCTCGCGAGGATC ((((((....)))))) | -43.4 | 60.4 |
| GATCTCTACGGAGATC ((((((....)))))) | -36 | 55.6 |
| GCGAACCCTCGC ((((....)))) | -23.2 | 47 |

| Sequence | folding enthalpy [1] [kcal/mol] | Tm [2] [°C] |
| --- | --- | --- |
| GTACGAGGAAACTTGTGC (.((.((....)).)).) | -16.8 | 33 |
| GATCGCAGAGGCGATC ((((((....)))))) | -35.8 | 66.8 |
| GATCACGGGCGTGATC ((((((....)))))) | -40.4 | 57.8 |
| GCTTGAACGAAAGTTAGC (((..(((....)))))) | -13.7 | 36.1 |
| GATCTGATAACAGATC ((((((....)))))) | -35.7 | 47 |
| GATCATCATTATGATC ((((((....)))))) | -34.6 | 46.8 |
| GGGCTAGGAAACTAGTCC ((.((((....)))).)) | -37.6 | 52.4 |
| GAGCGGCGAAAGCCCTC (((.(((....)))))) | -16.1 | 53 |
| GCCAGCACGAAAGTGGGC (((..(((....)))))) | -26.9 | 50.9 |
| GTGGCCGAAAGGCTCCAC ((((((....)))..))) | -11.4 | 39 |
| CGCTGCCGGAAACGGGCG (((..(((....)))))) | -22.8 | 46.7 |
| GCTTACGAAAGTAAGC ((((((....)))))) | -31.8 | 68.9 |
| GCTTTCACGAAAGTGAGC (((..(((....)))))) | -11.2 | 33.8 |
| GATCTTGCAAAGATC ((((((...)))))) | -41 | 55 |
| GCCGTCGAAAGACCGGGC ((((((....)))..))) | -22.1 | 50.3 |
| GTTACCGAAAGGTAAAC ((((((....))).))) | -15.7 | 48 |
| GTACCAGGAAACTAGTAC ((((.((....)).)))) | -15.3 | 28.7 |
| GAGTGCGCGAAAGCGCTC (((..(((....)))))) | -5.97 | 32 |
| CGTTAGCGGAAACGCACG (((..(((....)))))) | -18.1 | 39.8 |
| GCCAAGCGAAAGCTAGGC (((.(((....))).))) | -40.1 | 60.4 |
| GTATTACGAAAGTATTAC (((.(((....))).))) | -28.4 | 34.8 |
| GATCGGAACTCCGATC ((((((....)))))) | -45.1 | 55.2 |
| GTTGGAGGAAACTTCAAC ((((.((....)).)))) | -31.4 | 41.9 |
| GAAGACGAAAGTCAGTTC ((((((....)))..))) | -15 | 24 |

| Sequence | folding enthalpy [1] [kcal/mol] | Tm [2] [°C] |
| --- | --- | --- |
| GATCTGGCAACAGATC ((((((....)))))) | -35 | 57.6 |
| GAGGTGGGAAACCGCTTC ((.(.((....)).).)) | -19.1 | 50 |
| TGCAAGAAATTGCA (((((....))))) | -17.6 | 39.7 |
| GCGTTAAAACGC ((((....)))) | -21.4 | 50.3 |
| GCCCCGCGAAAGCGTTGC ((..(((....)))..)) | -9.75 | 33.5 |
| GATCTTGGATAAGATC ((((((....)))))) | -30.6 | 49.4 |
| GATCTAGGGTTAGATC ((((((....)))))) | -28.4 | 37.4 |
| GATCCCTCCGGGATC ((((((...)))))) | -44.2 | 67.7 |
| GGGTAGCGAAAGCTCCCC (((.(((....))).))) | -28 | 55.1 |
| GGACTAGGAAACTGGTCC ((((.((....)).)))) | -41.6 | 50.9 |
| GTAGTCGAAAGACTAC ((((((....)))))) | -31.9 | 64.1 |
| GAATGCGAAAGCAGTTC ((((((....))).))) | -13.9 | 41.8 |
| GTGTTATCGAAAGATCAC (((..(((....)))))) | -27.6 | 33.8 |
| GGCTGTGCGAAAGCAGCC (((..(((....)))))) | -27.1 | 57.5 |
| GATCTGTGTCCAGATC ((((((....)))))) | -31.8 | 49.2 |
| GGAGCGGGAAACCGCTTC (.(((((....))))).) | -16.6 | 58.2 |
| GCTCTGACGAAAGTCAGC (((..(((....)))))) | -7.47 | 31.3 |
| GCTTCCCGAAAGGGAGC (((.(((....)))))) | -22.3 | 57.1 |
| CGCGTACGGAAACGTGCG (((..(((....)))))) | -23.7 | 50 |
| GACATCGGAAACGATATC ((.((((....)))).)) | -21.9 | 31.6 |
| GATCAAGTGTTGATC ((((((...)))))) | -32 | 40.9 |
| GTTTCAGGAAACTGAAAC (((((((....))))))) | -45 | 55.3 |
| GAACGGGGAAACCCATTC (((.(((....))).))) | -19 | 33.2 |
| CGGCCGGAAACGGTCCG ((((((....))).))) | -32 | 57.7 |

| Sequence | folding enthalpy [1] [kcal/mol] | Tm [2] [°C] |
| --- | --- | --- |
| GCTTCGCGAAAGCGTCGC ((..(((....)))..)) | -15.6 | 41.4 |
| GATCGGACTCCCGATC ((((((....)))))) | -35.3 | 53.8 |
| GTGCTGCGAAAGCACAC (((.(((....)))))) | -19.4 | 55.3 |
| GATCGCCACCGCGATC ((((((....)))))) | -40.2 | 67.1 |
| GCTCAAGGAAACTTGAAC (.(((((....))))).) | -15 | 31.8 |
| GGGGCAGGAAACCACCCC ((((..(....)..)))) | -28.6 | 36.6 |
| GATCCGGGGACGGATC ((((((....)))))) | -41.6 | 61.9 |
| GATCCGTGATCGGATC ((((((....)))))) | -32.1 | 58.6 |
| GCGTTAGAACGC ((((....)))) | -20.3 | 52.8 |
| GGGTGGGAAACCACCC ((((((....)))))) | -29.6 | 68.2 |
| GCCAGGGGAAACCCTGAC (.(((((....))))).) | -15.4 | 47.6 |
| GGATCAGGAAACTGACCC ((.((((....)))).)) | -27.7 | 41.4 |
| GCGATAATTCGC ((((....)))) | -23.5 | 48.2 |
| GACTCTGAAAAGAGTC ((((((....)))))) | -32 | 58 |
| GGAATGGCGAAAGCCTCC (((..(((....)))))) | -10.2 | 36.7 |
| GCATCACGAAAGTGTTGC (((.(((....))).))) | -44 | 55 |
| GTTTCAGAAATGAAAC ((((((....)))))) | -27.3 | 47.2 |
| GTAGAGGGAAACTTCTAC (((((.(....).))))) | -21.5 | 35 |
| GGCAACGGAAACACTGCC ((((..(....)..)))) | -15 | 29.7 |
| GCACGCGAAAGCGTTTGC ((((((....)))..))) | -10.6 | 42.9 |
| GATCTTTTAAAAGATC ((((((....)))))) | -39.2 | 45.9 |
